{"data": "Assay results collected from several papers", "target": "Serine/threonine-protein kinase PAK 5 (PAK5, Homo sapiens, UniProt Q9P286)", "note": "Lines come from different studies, so protocols differ."}
{"SMILES": "O=c1[nH]c2ccccc2n1C1CCN(Cc2ccc(-c3[nH]c4cc5ncnc5cc4nc3-c3ccccc3)cc2)CC1", "assay": "cell-free assay", "conditions": "0.5 µM", "quantity": "remaining signal", "value": "110%"}
{"SMILES": "Cn1cc(-c2cc(F)cc(N3CCn4c(cc5c4CCCC5)C3=O)c2CO)cc(Nc2ccc(N3CCN(C4COC4)CC3)cn2)c1=O", "assay": "enzyme activity, inhibitor", "conditions": "0.1 µM", "quantity": "inhibition", "value": "10%"}
{"SMILES": "COc1cc(Nc2ncc(F)c(Nc3ccc4c(n3)NC(=O)C(C)(C)O4)n2)cc(OC)c1OC", "assay": "binding", "conditions": "10 µM", "quantity": "inhibition", "value": "100%"}
{"SMILES": "COc1ncccc1-c1cnn2ccc(N3CCN(C(=O)OC(C)C)CC3)nc12", "assay": "binding, competition with immobilised ligand", "conditions": "1 µM", "quantity": "remaining binding", "value": "100%"}
{"SMILES": "Cc1nn(C)cc1-c1nc2c(N3CCN(Cc4ccc(Cl)cc4)CC3)c(Cl)cnc2[nH]1", "assay": "binding, competition with immobilised ligand", "conditions": "1 µM", "quantity": "remaining binding", "value": "83%"}
{"SMILES": "C#Cc1n[nH]c2c(-c3cn(C(C)c4ccccn4)c(=O)[nH]c3=O)cc(F)cc12 (stereo not shown)", "assay": "enzyme activity, inhibitor", "conditions": "1 µM", "quantity": "inhibition", "value": "-3.8%"}
{"SMILES": "Cn1cncc1[C@@](O)(COc1ccc(C#N)cc1-c1ccc(OC(F)(F)F)cc1)c1ccc(C#N)cc1", "assay": "cell-free assay, competition with immobilised ligand", "conditions": "1 µM", "quantity": "remaining binding", "value": "100%"}
{"SMILES": "Cn1cc(-c2cccc(N3CCc4c(sc5c4CC(C)(C)C5)C3=O)c2CO)cc(Nc2ccncn2)c1=O", "assay": "enzyme activity, inhibitor", "conditions": "1 µM", "quantity": "inhibition", "value": "4%"}
{"SMILES": "N#CC1(c2ccccn2)CCN(Cc2cc(C(=O)O)c(=O)n3ccccc23)CC1", "assay": "cell-free assay, competition with immobilised ligand", "conditions": "1 µM", "quantity": "remaining binding", "value": "96%"}
{"SMILES": "Nc1ncc(-c2nc(N3CCOCC3)nc(N3CCOCC3)n2)c(C(F)F)n1", "assay": "binding, competition with immobilised ligand", "conditions": "10 µM", "quantity": "remaining binding", "value": "52%"}
